Most compounds without a hit are left out; they make up all but 2% or so of the library.
HSP90 refold inh = HSP90 inhibitors, primary screen, cell lysate, luminescence | Rabbit reticulocyte lysate, luciferase refolding luminescence, 3 h | inhibition, % at 5.6 µM | Heat shock protein HSP 90 (rabbit reticulocyte lysate; luciferase refolding) | 0.91% of 290,000 active;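 active means inhibition above the screen-wide mean plus 3 SD, computed separately per campaign, cut at about 16% in these data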;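 further: 0% = DMSO wells and 100% = 60 µM geldanamycin wells; inhibitors lower the luminescence because luciferase stays unfolded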
FLuc stim CS = FLuc activators, initial screening, artefact control for FLuc-dependent activation tests, biochemical, ATPlite luminescence | ATPlite luciferase biochemical, 10 min; 0 = ATP-free wells, 1 = DMSO control | AID 1027, 2008 | activation factor at 10 µM | Luciferin 4-monooxygenase (Photinus pyralis), P08659 | 200,000 tested, under 10 active;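 active means luciferase activation factor, scaled between plate controls, of at least 2 with compound at 10 µM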
Target sequence (P08659 whole entry, looked up): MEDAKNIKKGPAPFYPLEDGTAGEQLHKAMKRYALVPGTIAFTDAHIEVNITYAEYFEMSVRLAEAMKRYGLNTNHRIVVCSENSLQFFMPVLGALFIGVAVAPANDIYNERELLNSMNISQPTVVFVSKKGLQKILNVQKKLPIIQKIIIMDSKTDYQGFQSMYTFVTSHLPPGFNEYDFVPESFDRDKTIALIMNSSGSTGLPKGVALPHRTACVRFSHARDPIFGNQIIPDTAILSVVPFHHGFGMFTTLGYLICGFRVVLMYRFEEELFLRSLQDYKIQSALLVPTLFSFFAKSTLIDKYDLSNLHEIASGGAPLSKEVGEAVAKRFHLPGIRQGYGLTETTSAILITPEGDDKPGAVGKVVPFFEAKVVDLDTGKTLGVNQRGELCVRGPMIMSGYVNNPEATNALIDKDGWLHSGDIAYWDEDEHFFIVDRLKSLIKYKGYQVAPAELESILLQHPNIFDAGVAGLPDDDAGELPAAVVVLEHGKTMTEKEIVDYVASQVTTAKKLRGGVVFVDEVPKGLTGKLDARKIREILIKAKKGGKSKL
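System: cell-free luciferase reagent; medium: PBS as buffer for the ATP substrate; doses: test compounds dosed from 2 mM stocks in 100% DMSO; incubation: 10 min, room temperature; measured by: luminescence from luciferase reaction; read-out: luciferase activation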
TRAIL sens C8 = viability loss with TRAIL in NB7+C8 cells, primary screen, TRAIL sensitizer project, cell-based, ATPlite luminescence; 1% of 360,000 active; inhibition (viability loss, TRAIL sensitization), % at 10 µM;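 active means compounds causing at least 50% loss of cell viability in the single-dose screen, relative to plate controls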
FLuc inh counter = firefly luciferase enzyme inhibitors, primary screen, artefact control for luciferase-based inhibitor screens, biochemical, luminescence, ATPLite. Luciferin 4-monooxygenase (Photinus pyralis), P08659. inhibition, % at 10 µM. 1.5% of 200,000 active. 10 min;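 active means inhibition above about 50% when tested at 10 µM, limit read from the data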
PPC-1+TRAIL kill = compounds killing PPC-1 cancer cells with TRAIL present, primary screen, TRAIL potentiator project, ATPLite luminescence, uHTS; PPC-1 cells + TRAIL, ATPLite viability luminescence; cell killing (% activity), % at 4 µM or 5 µM; 0.41% of 220,000 active;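 active means cell killing above 50% in the first pass at 4 µM, then a duplicate retest at 5 µM averaging 50% or more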;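 further: plate controls were cells with TRAIL plus DMSO for no effect and medium-only wells lacking cells for full effect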
* = called active by the depositor; / = not tested or not shown.

SMILES	HSP90 refold inh	FLuc stim CS	TRAIL sens C8	FLuc inh counter	PPC-1+TRAIL kill
C(=C\c1ccccc1)/C=N/Nc1nc2ccccc2[nH]1	-3	0.4	4	63*	21
COc1ccc(Nc2cccccc2=O)cc1	-2	1	0	4	7
Cc1ccccc1N1CCN(Cc2ccc(Br)o2)CC1	12	/	1	/	/
Cc1ccc(NC(=O)c2noc3c2CCC3)cc1C	2	0.5	27	49	17
Cc1ccc(C(=O)Nc2nc(C)c(C(=O)Nc3ccc4c(c3)CCC4)s2)cc1	13	1	-3	2	-10
Nc1nc(-c2ccccn2)nc(N)c1Cc1ccccc1F	2	0.4	29	57*	0
Cc1ccc(C)c(NC(=S)NC(NC(=O)Cc2cccc3ccccc23)C(Cl)(Cl)Cl)c1 (stereo unspecified)	-4	1	85*	-4	18
O=C(Nc1cccc(C(F)(F)F)c1)c1csc([C@H]2C[C@H](O)[C@@H](CO)O2)n1	/	/	-4	/	/
Fc1cccc(CSc2nc3ccncc3[nH]2)c1	4	0.2	58*	78*	41
COC(=O)N/N=C/c1cc(C)n(-c2ccccc2)c1C	3	0.5	9	52*	9
Cc1c(C(=O)Nc2cccc([N+](=O)[O-])c2)csc1-c1ccccc1	-2	0.8	57*	19	12
CC(=O)NC12CC3CC(C1)CC(C(=O)OCC(=O)c1ccc4c(c1)OCCO4)(C3)C2	4	0.4	5	58*	31
Cc1c(NC(=O)CSc2ccccc2Cl)c(=O)n(-c2ccccc2)n1C	-5	1.1	2	-8	9
CC1(C)N=C(N)N=C(N)N1c1ccc(OCC(=O)Nc2ccccc2)c(Cl)c1	/	/	81*	/	/
O=C(/C=C/Nc1ccc(F)cc1)c1cccs1	-2	/	61*	/	/
CC1=NNC(=O)C1CC(=O)N/N=C/C(Br)=C/c1ccccc1 (stereo unspecified)	2	/	-6	/	20
CC(=O)n1cc(N(C(=O)CCl)c2ccc(C)cc2)c2ccccc21	12	/	95*	/	38
Nc1nn(-c2ccccc2)c(N)c1N=Nc1ccc2c(c1)OCO2	1	0.5	20	51*	12
Cc1cc(Cl)n2c(nc3cc(F)c(F)cc32)c1C#N	5	1	74*	-4	26
COC(=O)c1ccc(COc2ccc(C=O)cc2)o1	0	/	-6	/	/
COc1ccc(Cl)cc1NC(=S)NCc1ccc(S(N)(=O)=O)cc1	4	1.1	-1	-8	16
O=C(NCc1ccncc1)[C@@H]1CCCN1C(=O)[C@H]1CCCN1C(=O)c1c(F)cccc1F	/	/	3	/	/
Cc1cc([N+](=O)[O-])nn1CC(=O)NNC(=S)Nc1ccc([N+](=O)[O-])cc1	3	1	-8	-5	22
CN1/C(=C\C=C2/C(=O)Oc3ccccc3C2=O)C(C)(C)c2ccccc21	-4	0.8	/	17	28
COc1cccc(CN2CC(C(=O)NCCc3cn4cccnc4n3)CCC2=O)c1 (stereo unspecified)	/	/	-1	/	/
SMILES	HSP90 refold inh	FLuc stim CS	TRAIL sens C8	FLuc inh counter	PPC-1+TRAIL kill
COc1cc(NC(=O)COc2cccc(C)c2C)ccc1NC(=O)c1ccco1	0	/	4	/	/
Nc1c(N(CCC2=CCCCC2)C(=O)COc2ccc(F)cc2Cl)c(=O)[nH]c(=O)n1Cc1ccccc1	/	/	88*	/	/
O=c1cc(-c2ccc(Br)cc2)[nH][nH]1	12	1.1	0	-5	27
COc1cccc(NC(=O)c2ccc(OC(F)(F)F)cc2)c1	/	/	49*	/	/
COc1cc2c(cc1OC)C(C1C(=O)CC(C)(C)CC1=O)N(C(=O)CCl)CC2 (stereo unspecified)	1	1.1	-11	-6	12
O=C1CCNc2cc3ccccc3cc21	13	1	12	2	52*
CC(C)(C)OC(=O)C[C@@H]1C/C=C\C[C@H](CC(=O)N[C@@H](CO)Cc2ccccc2)C(=O)N[C@H](C(C)(C)C)COC1=O	/	/	-7	/	/
N#Cc1cc2c(nc1SCC(=O)Nc1nccs1)CCCCC2	20*	1	59*	-4	67*
CCc1c(-c2ccc(Br)cc2)ncn1Cc1cccc(-c2ccccc2)c1	/	/	27	/	/
Cc1ccc(NC(=O)c2ccc(CSc3nnnn3C)cc2)cc1	-2	0.4	58*	57*	39
CCCc1c(C(=O)N/N=C/C=C/c2ccccc2)nnn1-c1nonc1N	/	/	55*	/	/
COc1ccc(-c2cn3c(C)c(C(=O)Nc4cccc(NC(C)=O)c4)sc3n2)cc1	0	1	69*	0	-1
Cc1nn(-c2ccccc2)c(C)c1/C=N/NC(=O)c1cc(C(C)(C)C)[nH]n1	1	1	52*	0	24
O=C(Nc1ccc(-c2nnn(CC(=O)N3CCN(C(=O)c4ccco4)CC3)n2)cc1)c1ccccc1F	-3	0.4	/	56*	14
Nc1nc(F)nc2c1ncn2[C@@H]1O[C@H](CO)[C@@H](O)[C@H]1O	/	/	57*	/	/
CN(Cc1ccccc1Br)C(=O)CN1C(=O)NC2(CCCCCC2)C1=O	/	/	-4	/	/
COc1ccc(Cl)cc1C(=O)NNC(=O)c1cccs1	/	/	7	/	/
FC(F)(F)c1cc(Cl)c2nc(-c3ccccc3)c(Cc3ccsc3)n2c1	/	/	6	/	/
O=C(O)c1ccccc1C(=O)Nc1ccc(Br)c2cccnc12	13	0.9	-11	14	38
O=C(Nc1ccc(F)c(Cl)c1)c1ccc2c(c1)OCO2	4	/	8	/	/
O=C(CN1C(=O)NC2(CCCC2)C1=O)Nc1cc(Cl)ccc1Oc1ccccc1	/	/	-2	/	/
COc1ccc(-c2cc3c(=O)n(CC(=O)N4CCN(C)CC4)ncn3n2)cc1	6	/	59*	/	/
COc1ccc(-c2csc(N3N=C(C)C(C)C3=O)n2)cc1 (stereo unspecified)	2	0.4	8	61*	23
O=C(CC1C(=O)NCCN1CCCc1ccccc1)NCCc1ccccc1Cl (stereo unspecified)	12	/	-11	/	/
Cc1ccc(Nc2nc(N)c3ccccc3n2)cc1Cl	8	/	69*	/	/
SMILES	HSP90 refold inh	FLuc stim CS	TRAIL sens C8	FLuc inh counter	PPC-1+TRAIL kill
CCOC(=O)c1c(C)[nH]c(C(=O)OCC(=O)Nc2ccc(Cl)cn2)c1C	/	/	-6	/	/
Cc1nn(C(=O)c2ccco2)c(C)c1Br	0	1.1	5	-7	-12
O=C(Nc1ccc(NC(=O)C2CC2)cc1)c1ccco1	3	/	55*	/	/
Cc1ccc(-c2nc(NC(=O)c3nn(C)cc3[N+](=O)[O-])sc2C)cc1C	4	1.1	95*	-9	24
Cc1ccc2c(c1)c1ccc3c(c1n2C)C(=O)C=CC3=O	1	/	58*	/	20
O=c1c(=NNc2ccccc2Cl)c(=O)c2ccccc12	26*	0.2	77*	80*	17
Cc1ccc(S(=O)(=O)Nc2ccccc2C(=O)Nc2nc(-c3ccc(F)cc3)cs2)cc1	-6	1	53*	2	25
Cc1ccc(C(=O)/C=C/Nc2ccc([N+](=O)[O-])cc2Br)cc1	7	0.6	30	39	28
O=C(Nc1ccccc1C(=O)O)c1ccc(NC(=O)C2CC2)cc1	0	/	65*	/	/
